Measurements taken from ChEMBL document CHEMBL4732129, “Rationally designed N-phenylsulfonylindoles as a tool for the analysis of the non-basic 5-HTR ligands binding mode” (Eur J Med Chem, 2021).
Active and inactive are the calls of the source. The calls are words filed in the database; no cut-off is given here.

What was measured:
[1] = biological target: 5-hydroxytryptamine receptor 6 (Homo sapiens, UniProt P50406); test: Displacement of [3H]-LSD from human 5-HT6 receptor incubated for 1 hr by microbeta counting method
How it was run: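 Human receptor membranes from homogenized cell pellets, centrifuged twice at 35 000 g with a 15 min 37°C incubation between spins. Buffer 50 mM Tris–HCl, 0.5 mM EDTA, 4 mM MgCl2. Radioligand 2 nM [3H]-LSD. Nonspecific binding defined with 10 μM methiothepine. Incubated 1 h at 37°C, ended by filtration. Triplicates at 7–8 concentrations (10⁻¹¹–10⁻⁴ M). Ki by Cheng-Prusoff, means of ≥2 experiments.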

[2] = Dissociation constant, pKa of the compound; assay type: physicochemical
[3] = biological target: T1, 5-hydroxytryptamine receptor 1A (Homo sapiens, UniProt P08908); test: (§1) Displacement of [3H]-8-OH-DPAT from 5-HT1A receptor (unknown origin) incubated for 1 hr by microbeta counting method
T1 sequence (P08908 whole entry): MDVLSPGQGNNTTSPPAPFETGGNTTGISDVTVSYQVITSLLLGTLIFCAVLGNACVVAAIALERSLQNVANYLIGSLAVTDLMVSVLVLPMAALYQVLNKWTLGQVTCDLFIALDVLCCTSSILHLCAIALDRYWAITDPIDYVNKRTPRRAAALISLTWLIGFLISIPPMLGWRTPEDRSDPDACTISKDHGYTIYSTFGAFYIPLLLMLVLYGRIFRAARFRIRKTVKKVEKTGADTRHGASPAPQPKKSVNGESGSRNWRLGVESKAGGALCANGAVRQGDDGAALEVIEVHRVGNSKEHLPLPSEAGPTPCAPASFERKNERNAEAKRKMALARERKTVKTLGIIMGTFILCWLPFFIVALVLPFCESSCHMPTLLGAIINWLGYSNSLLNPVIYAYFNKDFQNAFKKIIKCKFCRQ
How it was run: (§2)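 Membranes prepared from cell pellets by homogenization and two 35 000 g spins with a 15 min 37°C step between them. Buffer 50 mM Tris–HCl, 0.1 mM EDTA, 4 mM MgCl2, 10 μM pargyline, 0.1% ascorbate. Radioligand 1.5 nM [3H]-8-OH-DPAT. Nonspecific binding defined with 10 μM 5-HT. Incubated 1 h at room temperature, then filtered. Triplicates at 7–8 concentrations (10⁻¹¹–10⁻⁴ M). Ki by Cheng-Prusoff, means of ≥2 experiments.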

[4] = biological target: D(2) dopamine receptor (Homo sapiens, UniProt P14416); test: Displacement of [3H]-Raclopride from dopamine D2 receptor (unknown origin) incubated for 1 hr by microbeta counting method
How it was run: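 D2L receptor membranes from cell pellets, homogenized and spun twice at 35 000 g with a 15 min 37°C step between spins. Buffer 50 mM Tris–HCl, 1 mM EDTA, 4 mM MgCl2, 120 mM NaCl, 5 mM KCl, 1.5 mM CaCl2, 0.1% ascorbate. Radioligand [3H]-raclopride. Nonspecific binding defined with 1 μM (+)butaclamol. Incubated 1 h at 37°C, then filtered. Triplicates at 7–8 concentrations (10⁻¹¹–10⁻⁴ M). Ki by Cheng-Prusoff, means of ≥2 experiments.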

[5] = biological target: T2, 5-hydroxytryptamine receptor 1A (Homo sapiens) (UniProt P08908); test: as §1; how it was run: as §2
T2 sequence (whole entry): T1 sequence (P08908 whole entry)

[6] = biological target: 5-hydroxytryptamine receptor 2A (Homo sapiens, UniProt P28223); test: Binding affinity to 5-HT2A receptor (unknown origin) incubated for 1 hr by microbeta counting based displacement assay
[7] = biological target: 5-hydroxytryptamine receptor 7 (Homo sapiens) (UniProt P34969); test: Displacement of [3H]-5-CT from 5-HT7b receptor (unknown origin) incubated for 1 hr by microbeta counting method
How it was run: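 Membranes from thawed cell pellets, homogenized and centrifuged twice at 35 000 g (20 min, 4°C) with a 15 min 37°C incubation between spins. Buffer 50 mM Tris–HCl, 4 mM MgCl2, 10 μM pargyline, 0.1% ascorbate. Radioligand 0.6 nM [3H]-5-CT. Nonspecific binding defined with 10 μM 5-HT. Incubated 1 h at 37°C, ended by rapid filtration. Triplicates at 7–8 concentrations (10⁻¹¹–10⁻⁴ M). Ki by Cheng-Prusoff, means of ≥2 experiments.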

5-hydroxytryptamine receptor 6, sequence (P50406 whole entry): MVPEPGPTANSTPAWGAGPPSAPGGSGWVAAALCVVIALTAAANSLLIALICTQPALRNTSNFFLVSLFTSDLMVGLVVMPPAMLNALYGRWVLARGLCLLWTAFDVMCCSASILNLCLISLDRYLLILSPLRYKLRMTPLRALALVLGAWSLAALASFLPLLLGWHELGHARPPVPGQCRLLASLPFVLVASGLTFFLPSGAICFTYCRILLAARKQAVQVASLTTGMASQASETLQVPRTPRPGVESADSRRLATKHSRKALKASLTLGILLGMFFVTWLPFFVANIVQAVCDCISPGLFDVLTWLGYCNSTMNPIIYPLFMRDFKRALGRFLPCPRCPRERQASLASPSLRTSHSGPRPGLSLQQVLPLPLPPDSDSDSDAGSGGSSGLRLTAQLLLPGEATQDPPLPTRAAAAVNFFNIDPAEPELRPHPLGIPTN
D(2) dopamine receptor, sequence (P14416 whole entry): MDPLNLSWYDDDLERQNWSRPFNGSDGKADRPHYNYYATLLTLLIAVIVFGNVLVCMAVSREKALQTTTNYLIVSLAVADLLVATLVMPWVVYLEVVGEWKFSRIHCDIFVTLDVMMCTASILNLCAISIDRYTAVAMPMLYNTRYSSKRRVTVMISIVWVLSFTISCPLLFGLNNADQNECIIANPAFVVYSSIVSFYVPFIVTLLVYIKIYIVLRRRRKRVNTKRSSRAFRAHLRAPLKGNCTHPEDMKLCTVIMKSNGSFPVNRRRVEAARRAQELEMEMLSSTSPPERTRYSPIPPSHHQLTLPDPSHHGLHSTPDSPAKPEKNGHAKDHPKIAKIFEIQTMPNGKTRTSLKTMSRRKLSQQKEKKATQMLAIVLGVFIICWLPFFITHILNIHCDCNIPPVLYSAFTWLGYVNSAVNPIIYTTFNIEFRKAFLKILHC
5-hydroxytryptamine receptor 2A, sequence (P28223 whole entry): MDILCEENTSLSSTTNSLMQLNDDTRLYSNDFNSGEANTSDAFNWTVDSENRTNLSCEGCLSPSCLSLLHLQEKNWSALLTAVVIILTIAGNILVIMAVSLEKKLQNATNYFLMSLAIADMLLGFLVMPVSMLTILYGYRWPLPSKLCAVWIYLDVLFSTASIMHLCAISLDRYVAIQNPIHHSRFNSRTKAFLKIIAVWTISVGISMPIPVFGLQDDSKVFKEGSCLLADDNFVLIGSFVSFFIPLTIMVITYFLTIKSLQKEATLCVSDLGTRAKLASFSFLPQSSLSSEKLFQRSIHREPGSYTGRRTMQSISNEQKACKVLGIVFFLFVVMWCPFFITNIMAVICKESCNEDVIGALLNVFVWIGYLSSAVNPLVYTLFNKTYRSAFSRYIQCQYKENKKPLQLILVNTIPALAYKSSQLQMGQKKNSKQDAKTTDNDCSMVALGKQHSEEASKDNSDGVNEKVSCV
5-hydroxytryptamine receptor 7 (Homo sapiens), sequence (P34969 whole entry): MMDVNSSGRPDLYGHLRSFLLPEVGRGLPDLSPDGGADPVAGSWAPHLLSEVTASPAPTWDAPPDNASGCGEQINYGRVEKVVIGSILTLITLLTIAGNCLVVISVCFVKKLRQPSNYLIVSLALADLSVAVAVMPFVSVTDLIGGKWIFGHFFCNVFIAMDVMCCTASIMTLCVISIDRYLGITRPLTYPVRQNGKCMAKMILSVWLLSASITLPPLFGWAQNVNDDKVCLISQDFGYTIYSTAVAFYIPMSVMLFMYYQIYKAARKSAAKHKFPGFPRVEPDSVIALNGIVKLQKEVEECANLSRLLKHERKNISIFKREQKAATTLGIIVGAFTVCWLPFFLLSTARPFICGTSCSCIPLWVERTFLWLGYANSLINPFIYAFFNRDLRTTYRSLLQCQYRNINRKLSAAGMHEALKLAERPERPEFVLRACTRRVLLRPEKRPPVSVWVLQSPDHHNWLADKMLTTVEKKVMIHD

| Ki [1] [nM] | pKa [2] | Structure (SMILES) | further results |
| --- | --- | --- | --- |
| 4850 | 0.9 | CC(=O)N1CCN(c2ccc3c(ccn3S(=O)(=O)c3ccccc3)c2)CC1 | – |
| 4720 | – | CN(C)c1cccc2c1ccn2S(C)(=O)=O | – |
| 1200 | 3.6 | O=S(=O)(c1ccccc1)n1ccc2ccc(N3CCN(CC(F)(F)F)CC3)cc21 | – |
| 403 | -0.4 | O=S(=O)(c1ccccc1)n1ccc2ccc(N3CCCCC3)cc21 | – |
| 558 | – | O=S(=O)(c1ccccc1)n1ccc2cc(-c3ccccc3)ccc21 | – |
| 2030 | 3.6 | O=S(=O)(c1ccccc1)n1cc(N2CCN(CC(F)(F)F)CC2)c2ccccc21 | – |
| 27 | 7.4 | CN1CCN(c2ccc3c(ccn3S(=O)(=O)c3ccccc3)c2)CC1 | – |
| 1660 | – | O=S(=O)(N1CCCCC1)n1ccc2ccc(-c3ccncc3)cc21 | – |
| 159 | – | O=S(=O)(c1ccccc1)n1ccc2ccccc21 | – |
| 82 | 3.3 | CN(C)c1ccc2c(ccn2S(=O)(=O)c2ccccc2)c1 | – |
| 474 | 4.2 | CN(C)c1cn(S(=O)(=O)c2ccccc2)c2ccccc12 | – |
| 97 | 0.6 | CC(=O)N1CCN(c2cn(S(=O)(=O)c3ccccc3)c3ccccc23)CC1 | – |
| 9 | 8.2 | CN1CCN(c2ccc3ccn(S(=O)(=O)c4ccccc4)c3c2)CC1 | Ki [3]: 247 nM; Ki [4]: 241 nM |
| 97 | -0.4 | CC(=O)N1CCN(c2ccc3ccn(S(=O)(=O)c4ccccc4)c3c2)CC1 | – |
| 146 | – | O=S(=O)(c1ccccc1)n1cc(-c2ccccc2)c2ccccc21 | – |
| 409 | 4.5 | O=S(=O)(c1ccccc1)n1ccc2cc(-c3ccncc3)ccc21 | – |
| 219 | 4.5 | O=S(=O)(c1ccccc1)n1cc(N2CCCCC2)c2ccccc21 | – |
| 5250 | 3.4 | O=S(=O)(c1ccccc1)n1ccc2cc(N3CCN(CC(F)(F)F)CC3)ccc21 | – |
| 49900 | – | CCCCS(=O)(=O)n1ccc2c(N(C)C)cccc21 | – |
| 2180 | – | O=S(=O)(C1CCCCC1)n1ccc2ccc(-c3ccncc3)cc21 | – |
| 2560 | – | CN(C)c1cccc2c1ccn2Cc1ccccc1 | – |

| Ki [1] [nM] | pKa [2] | Structure (SMILES) | further results |
| --- | --- | --- | --- |
| 4050 | – | CS(=O)(=O)n1ccc2ccc(-c3ccncc3)cc21 | – |
| 39100 | – | CN(C)c1cccc2c1ccn2S(=O)(=O)N1CCCCC1 | – |
| 262 | – | COc1cccc2c1ccn2S(=O)(=O)c1ccccc1 | – |
| 38 | 4.9 | O=S(=O)(c1ccccc1)n1ccc2ccc(-c3ccncc3)cc21 | Activity [5]: inactive; Activity [6]: inactive; Activity [7]: inactive; Activity [4]: inactive |
| 714 | 0.8 | CC(=O)N1CCN(c2cccc3c2ccn3S(=O)(=O)c2ccccc2)CC1 | – |
| 3260 | – | c1ccc(Cn2ccc3ccc(-c4ccncc4)cc32)cc1 | – |
| 162 | – | O=S(=O)(c1ccccc1)n1ccc2c(-c3ccccc3)cccc21 | – |
| – | 7.4 | CN1CCN(c2cn(S(=O)(=O)c3ccccc3)c3ccccc23)CC1 | – |
| 128 | 5.4 | O=S(=O)(c1ccccc1)n1ccc2c(N3CCCCC3)cccc21 | – |
| 4890 | – | CN(C)c1cccc2c1ccn2S(=O)(=O)C1CCCCC1 | – |
| 65 | 5 | CN(C)c1cccc2c1ccn2S(=O)(=O)c1ccccc1 | Activity [5]: inactive; Activity [6]: inactive; Activity [7]: inactive; Activity [4]: inactive |
| 1740 | 3.9 | O=S(=O)(c1ccccc1)n1ccc2c(N3CCN(CC(F)(F)F)CC3)cccc21 | – |
| 211 | -0.3 | CN(C)c1ccc2ccn(S(=O)(=O)c3ccccc3)c2c1 | – |
| 108 | – | O=S(=O)(c1ccccc1)n1ccc2c(O)cccc21 | – |
| 360 | 1.9 | O=S(=O)(c1ccccc1)n1ccc2cc(N3CCCCC3)ccc21 | – |
| 1150 | – | CCCCS(=O)(=O)n1ccc2ccc(-c3ccncc3)cc21 | – |
| 178 | – | O=S(=O)(c1ccccc1)n1ccc2ccc(-c3ccccc3)cc21 | – |
| 1510 | 4.9 | O=S(=O)(c1ccccc1)n1ccc2c(-c3ccncc3)cccc21 | – |
| 124 | 5 | O=S(=O)(c1ccccc1)n1cc(-c2ccncc2)c2ccccc21 | – |
| 127 | – | COc1ccc2c(ccn2S(=O)(=O)c2ccccc2)c1 | – |
| – | 7.3 | CN1CCN(c2cccc3c2ccn3S(=O)(=O)c2ccccc2)CC1 | Ki [3]: 164 nM; Ki [6]: 41 nM |
